Results reported in paper PMC2920599 (Journal of medicinal chemistry, 2010).
Read-outs that look alike come from different tables or passages of the source.

Assays:
[1] = system: Leukemia; assay: NCI 60 cell panel, five-concentration assay, leukemia subpanel; format: cell-based; details: total growth inhibition; 48 h exposure
[2] = system: NSCLC; assay: NCI 60 cell panel, five-concentration assay, NSCLC subpanel; format: cell-based; details: total growth inhibition; 48 h exposure
[3] = system: Colon; assay: NCI 60 cell panel, five-concentration assay, colon subpanel; format: cell-based; details: total growth inhibition; 48 h exposure
[4] = system: CNS; assay: NCI 60 cell panel, five-concentration assay, CNS subpanel; format: cell-based; details: total growth inhibition; 48 h exposure
[5] = system: Melanoma; assay: NCI 60 cell panel, five-concentration assay, melanoma subpanel; format: cell-based; details: total growth inhibition; 48 h exposure
[6] = system: Ovarian; assay: NCI 60 cell panel, five-concentration assay, ovarian subpanel; format: cell-based; details: total growth inhibition; 48 h exposure
[7] = system: Renal; assay: NCI 60 cell panel, five-concentration assay, renal subpanel; format: cell-based; details: total growth inhibition; 48 h exposure
[8] = system: Prostate; assay: NCI 60 cell panel, five-concentration assay, prostate subpanel; format: cell-based; details: total growth inhibition; 48 h exposure
[9] = system: Breast; assay: NCI 60 cell panel, five-concentration assay, breast subpanel; format: cell-based; details: total growth inhibition; 48 h exposure
[10] = system: full NCI 60 cell panel; details: for GI50: read-out: GI50 MG-MID (mean GI50)
[11] = system: MCF-7 breast cancer cells; assay: Growth and death of MCF-7 cells; format: cell-based, human; details: 200 nM, viable cells counted daily
In short: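 MCF-7 cells grown in RPMI 1640 with 10% FBS and 2 mM L-glutamine at 37°C, 5% CO2. Plated at 2×10^4 cells/cm2; compound added 24 h later from 10 mmol/L DMSO working solutions, with DMSO-only controls. Cells harvested with 0.11% trypsin/0.02% EDTA and counted; viability by trypan blue exclusion. Treated vs control compared by Student t-test, P<0.05.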

[12] = system: p53; assay: Western blotting of p53 in MCF-7 cells; format: cell-based, human; details: 5 μM
[13] = system: ERK1/2; assay: Western blotting of ERK1/2 phosphorylation in MCF-7 cells; format: cell-based, human; details: 5 μM, 20 h
In short: (§1)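 MCF-7 cells treated 20 h, then collected in 20 mM HEPES pH 7.5 with 5 mM DTT, 2 mM EDTA, 0.1% CHAPS, 0.1% Triton X-100 and protease inhibitors, and freeze-thawed twice. Extracts run on SDS-PAGE at 80 μg protein/lane and immunoblotted for total and phosphorylated ERK1/2 and Akt, p53, p21 and β-actin. Blots representative of at least three experiments.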

[14] = system: Akt; assay: Western blotting of Akt phosphorylation in MCF-7 cells; format: cell-based, human; details: 5 μM, 20 h
In short: as §1

[15] = system: p21; assay: Western blotting of p21 in MCF-7 cells; format: cell-based, human; details: 5 μM, 24 h
[16] = system: Bax; assay: Bax content in MCF-7 cells; format: cell-based, human
In short: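 MCF-7 cells seeded at 1×10^4 cells/cm2 on glass coverslips and treated. Then fixed in 3% p-formaldehyde, washed with 0.1 M glycine in PBS, and permeabilised in 70% ice-cold ethanol. Stained 1 h at room temperature with mouse monoclonal anti-Bax, then FITC anti-mouse IgG for 1 h, with propidium iodide for nuclei. Confocal imaging used sequential 488 and 568 nm excitation; image representative of three experiments.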

[17] = system: MCF-7 cells; assay: Cell cycle analysis of MCF-7 cells by flow cytometry; format: cell-based, human; details: 200 nM, 24 and 48 h
[18] = calculated panel mean, 48 h exposure
[19] = read-out: LC50 MG-MID (mean LC50), calculated panel mean, 48 h exposure

Row | SMILES | TGI Leukemia [1] [µM] | TGI NSCLC [2] [µM] | TGI Colon [3] [µM] | TGI CNS [4] [µM] | TGI Melanoma [5] [µM] | TGI Ovarian [6] [µM] | TGI Renal [7] [µM] | TGI Prostate [8] [µM] | TGI Breast [9] [µM] | CC50 [10] [µM] | TGI MG-MID (mean TGI) [10, 18] [µM] | GI50 [10, 18] [µM] | other results
1 | COc1cc2c(/C=C3/C(=O)Nc4ccc(Br)cc43)c(Cl)[nH]c2cc1C [Compound 4] | 6.17 | 14.13 | 6.76 | 8.91 | 9.55 | 8.13 | 10.96 | 7.94 | 10.47 | 39.8 | 9.33 | – | –
2 | COc1cc2c(/C=C3/C(=O)Nc4cc(Cl)ccc43)c(Cl)[nH]c2cc1C [Compound 7] | 4.79 | 11.48 | 3.55 | 4.37 | 11.48 | 14.79 | 7.08 | 5.25 | 2.63 | – | 6.61 | 0.21 | –
3 | COc1cc2c(cc1C)NC(=O)/C2=C/c1c(Cl)n(C)c2cc(C)c(OC)cc12 [Compound 8] | 60.26 | 97.72 | 87.10 | 87.10 | 45.71 | 91.20 | – | 97.72 | 77.62 | – | 77.62 | 24 | CC50 [10, 19]: 91.2 µM
4 | COc1cc2c(/C=C3/C(=O)Nc4ccc(Br)cc43)c(Cl)n(C)c2cc1C [Compound 9] | 20.89 | 9.33 | 6.03 | 7.08 | 7.41 | 13.49 | 6.76 | 8.91 | 4.90 | 36.3 | 8.32 | 1.66 | –
5 | COc1cc2c(/C=C3/C(=O)Nc4ccc(N(C)C)cc43)c(Cl)n(C)c2cc1C [Compound 10] | 44.67 | 91.20 | 70.79 | 60.26 | 67.61 | 77.62 | 69.18 | 97.72 | 54.95 | – | 67.61 | – | CC50 [10, 19]: 97.7 µM
6 | COc1cc2c(/C=C3/C(=O)Nc4cc(Cl)ccc43)c(Cl)n(C)c2cc1C [Compound 12] | 1.74 | 11.48 | 0.95 | 1.20 | 7.08 | 2.34 | 15.85 | – | 5.62 | 49 | 3.80 | – | effect on MCF-7 cell growth (total cell number) [11]: blocked MCF-7 cell growth within 48 h; p53 expression ([12]; 20 h): caused a p53 increase; induction of p53 (densitometry) ([12]; 24 h): threefold induction of p53; ERK phosphorylation [13]: decreased ERK phosphorylation; Akt phosphorylation [14]: only slightly decreased; increase of p21 (densitometry) [15]: about 90%; cellular Bax by immunofluorescence microscopy ([16]; 5 μM, 24 h): considerable Bax accumulation; increase of Bax, densitometric analysis of Western blotting ([16]; n=3, data not shown): 2.8 times; cell cycle distribution: G2/M phase [17]: marked accumulation of MCF-7 cells in the G2/M phase; sub-G1 peak (apoptotic cells) [17]: a notable cell population was observed in a sub-G1-peak
7 | COc1cc2c(/C=C3/C(=O)N(C)c4ccccc43)c(Cl)n(C)c2cc1C [Compound 13] | 4.07 | 33.11 | 8.51 | 4.47 | 14.13 | 18.20 | 10.23 | 10.00 | 13.18 | 77.6 | 11.48 | 0.32 | –
